# Reference: PubChem BioAssay AID652163 (Broad Institute, 2013)
# Several values for one entry are separate records, joined by “and”; a condition that tells them apart may be missing. Identical values can stand only once. Hit rate of the full screen: of about 360,000 compounds, about 500 (0.14%) were called active.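 How the source made its calls: active means mean inhibition of at least 70% across replicates, with every replicate also reaching that level; inconclusive means mean inhibition reaches 70% but some replicates fall short; inactive means mean inhibition below 70%.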 Shown is part of a subset that was picked to be rich in actives.
# Molecular target: Protein S100-A4 (Homo sapiens) (UniProt P26447)
# Sequence (P26447 whole entry, looked up): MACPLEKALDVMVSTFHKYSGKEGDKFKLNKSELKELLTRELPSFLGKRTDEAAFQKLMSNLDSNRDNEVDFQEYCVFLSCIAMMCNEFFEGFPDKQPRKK
# Experiment: inhibitors of S100A4-myosin IIA peptide binding, primary screen, biochemical, fluorescence polarization, TAMRA-MyoIIA peptide (AID 652163)
# Details: at 10.7 µM, stronger effect = higher value
# Outline: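 System – human S100A4 monomer protein, biochemical binding assay · Buffer or medium – Calcium-containing HEPES buffer, pH 7.2 · Timing – 5 min between mix addition and reading · Also added – TAMRA-labelled myosin IIA heavy-chain peptide probe, 5 nM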
row,Compound,inhibition
1,CO[C@H]1CN(C)C(=O)c2cc(NS(=O)(=O)c3ccccc3)ccc2OC[C@H](C)NC[C@@H]1C,-2.03% (inactive)
2,CCOc1ccc(N(CC(=O)NCCc2ccc(F)cc2)S(=O)(=O)c2ccccc2)cc1,-1.04% (inactive)
3,CO[C@H]1CN(C)C(=O)c2cc(NC(=O)Nc3ccccc3F)ccc2OC[C@@H](C)N(CCC(F)(F)F)C[C@@H]1C,-11.4% (inactive)
4,C[C@H]1CN([C@@H](C)CO)C(=O)c2cccc(NC(=O)c3cnccn3)c2O[C@H]1CN(C)S(=O)(=O)c1cn(C)cn1,2.47% (inactive)
5,Cc1ccc(CN(C)C[C@H]2OCc3cn(nn3)CCCC(=O)N([C@@H](C)CO)C[C@H]2C)cc1,-1.4% (inactive)
6,CCCC(O)C#Cc1cnc2c(c1)C(=O)N([C@H](C)CO)C[C@H](C)[C@H](CN(C)S(=O)(=O)c1ccc(C#N)cc1)O2 (stereo not given in full),-4.33% (inactive)
7,Cn1cnc(S(=O)(=O)N2C[C@H](O)COC[C@@H]3O[C@H](CC(=O)NC4Cc5ccccc5C4)CC[C@H]32)c1,2.44% (inactive)
8,COCC#Cc1ccc2c(c1)O[C@H](CN(C)CC1CC1)[C@H](C)CN([C@H](C)CO)S2(=O)=O,4.13% (inactive)
9,COC(=O)c1c(NC(=O)C2CC(C)=C(C)CC2C(=O)O)sc2c1CCCCC2 (stereo not given),-3.38% (inactive)
10,COc1cccc(S(=O)(=O)N[C@@H]2C=C[C@H](CC(=O)NC3CCC3)O[C@@H]2CO)c1,11.1% (inactive)
11,CN(C)C(=O)c1cccc(-c2ccc(C3[C@H]4CNC[C@@H]3N4C(=O)Nc3ccccc3F)cc2)c1 (stereo not given in full),-26.3% (inactive) and -7.38% (inactive)
12,COc1cccc(C#Cc2cnc3c(c2)C(=O)N([C@@H](C)CO)C[C@H](C)[C@H](CN(C)CC2CC2)O3)c1,-46.8% (inactive)
13,CC(C)NC(=O)N(C)C[C@H]1Oc2ncc(-c3ccc(C(=O)N(C)C)cc3)cc2C(=O)N([C@H](C)CO)C[C@H]1C,-3.24% (inactive)
14,COc1ccc(NC(=O)N(C)C[C@@H]2OCCCC[C@@H](C)Oc3ccc(NC(=O)C4CCCCC4)cc3C(=O)N([C@@H](C)CO)C[C@@H]2C)cc1,2.51% (inactive)
15,O=C(NC1CCCCC1)[C@@H]1[C@@H](CO)[C@@H]2Cn3c(cccc3=O)[C@@H]2N1C(=O)CC1CC1,1.5% (inactive)
16,Cc1noc(C)c1S(=O)(=O)Nc1ccc2c(c1)C(=O)N([C@H](C)CO)C[C@H](C)[C@@H](CN(C)C(=O)CCC(F)(F)F)OCCCC[C@H](C)O2,-11.4% (inactive)
17,CCCNC(=O)N1[C@@H]2CN(C)c3ccccc3[C@@H]2[C@@H]1CO,7.1% (inactive)
18,COc1ccc2c(c1)C=CC1(O2)N(CCO)c2ccccc2C1(C)C (stereo not given),97.1% (active)
19,NCC[C@H]1CC[C@H](NC(=O)C2CC2)[C@@H](CO)O1,4.1% (inactive)
20,C[C@@H]1CN([C@H](C)CO)C(=O)c2cccc(NC(=O)C3CCCCC3)c2O[C@@H]1CN(C)C(=O)NC1CCCCC1,1.54% (inactive)

row,Compound,inhibition
1,C[C@@H]1CCCCO[C@H](CN(C)Cc2ccccc2)[C@H](C)CN([C@H](C)CO)C(=O)c2cc(NS(=O)(=O)c3ccc(Cl)cc3)ccc2O1,-1.24% (inactive)
2,C[C@@H]1CCCCO[C@@H](CN(C)C(=O)Cc2ccccc2)[C@H](C)CN([C@@H](C)CO)C(=O)c2cc(NC(=O)Nc3ccc4c(c3)OCO4)ccc2O1,121% (active)
3,Cn1c(=O)n(C)c2cc(S(=O)(=O)Nc3ccc(F)cc3)ccc21,0.871% (inactive)
4,C[C@@H]1CN([C@@H](C)CO)C(=O)c2cccc(NC(=O)Nc3ccccc3)c2O[C@H]1CN(C)Cc1ccccc1,-2.48% (inactive)
5,COc1cccc(CC2(CO)CCCN(CC3=Cc4cc(OC)ccc4OC3)C2)c1 (stereo not given),-14.5% (inactive)
6,C[C@@H]1CN([C@H](C)CO)C(=O)c2cccc(NC(=O)c3ccncc3)c2O[C@@H]1CN(C)C,111% (active)
7,COc1ccc(CN(C)C[C@@H]2OCCCC[C@H](C)Oc3ccc(NS(=O)(=O)c4ccc(F)cc4)cc3C(=O)N([C@@H](C)CO)C[C@@H]2C)cc1,-2.85% (inactive)
8,C[C@H]1CN([C@@H](C)CO)C(=O)c2cccc(NC(=O)c3ccncc3)c2O[C@H]1CN(C)C,13.8% (inactive)
9,COc1ccc(S(=O)(=O)Nc2ccc3c(c2)C(=O)N([C@@H](C)CO)C[C@H](C)[C@H](CN(C)Cc2ccc4c(c2)OCO4)OCCCC[C@H](C)O3)cc1,-9.48% (inactive)
10,CCCNC(=O)N1CC(=O)N2[C@H](CO)[C@@H](c3ccc(-c4ccc(F)cc4)cc3)[C@H]2C1,120% (active)
11,C[C@H]1CCCCO[C@@H](CN(C)C(=O)C2CCCCC2)[C@@H](C)CN([C@@H](C)CO)C(=O)c2cc(NS(=O)(=O)c3cccs3)ccc2O1,-3.65% (inactive)
12,C[C@@H]1CCCCO[C@H](CN(C)C(=O)c2ccccc2)[C@H](C)CN([C@@H](C)CO)C(=O)c2cc(NC(=O)Nc3ccc4c(c3)OCO4)ccc2O1,-5.3% (inactive)
13,CCCNC(=O)[C@@H]1[C@@H](CO)[C@@H]2Cn3c(cccc3=O)[C@H]1N2C(=O)C1CCC1,6.67% (inactive)
14,C[C@@H]1CN([C@H](C)CO)C(=O)c2cc(NC(=O)Nc3ccc(F)cc3)ccc2O[C@@H](C)CCCCO[C@H]1CN(C)Cc1ccc(Cl)c(Cl)c1,4.63% (inactive)
15,C[C@@H]1CCCCO[C@H](CN(C)C(=O)Nc2ccc3c(c2)OCO3)[C@H](C)CN([C@H](C)CO)C(=O)c2cc(NS(C)(=O)=O)ccc2O1,-0.157% (inactive)
16,Cc1ccc(S(=O)(=O)N[C@@H]2CC[C@@H](CCn3cc(C4CC4)nn3)O[C@@H]2CO)cc1,1.11% (inactive)
17,CO[C@H]1CN(C)C(=O)c2ccc(NC(=O)c3nc4ccccc4s3)cc2OC[C@H](C)N(Cc2cccnc2)C[C@@H]1C,-1.61% (inactive)
18,CCCC#Cc1ccc([C@H]2[C@@H](CO)N3C(=O)CN(C(=O)c4ccncc4)C[C@@H]23)cc1,-18.5% (inactive)
19,O=C(N[C@@H]1CC[C@@H](CCNS(=O)(=O)Cc2ccccc2)O[C@@H]1CO)c1ccccc1F,3.62% (inactive)
20,C[C@@H]1CN([C@@H](C)CO)C(=O)Cc2cc(NC(=O)Nc3cccc4ccccc34)ccc2O[C@H]1CN(C)CC1CCCCC1,8.63% (inactive)
